Measured values from ChEMBL document CHEMBL6092224, “The Discovery and Preclinical Profile of ALG-000184, a Prodrug of the Potent Hepatitis B Virus Capsid Assembly Modulator ALG-001075” (J Med Chem, 2024).

Experiments:
[1] = Metabolic stability in Cynomolgous monkey liver microsomes assessed as half life at 1 uM incubated upto 60 mins in presence of NADPH; type: ADME, Macaca fascicularis, Microsome; conditions: cynomolgus monkey
Outline: (§1)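 Compound at 1 μM incubated at 37 °C with liver microsomes of each species for 0, 15, 30 and 60 min, with and without NADPH; half-life determined.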

[2] = Metabolic stability in dog plasma assessed as half life; type: ADME, cell-free, Canis lupus familiaris
[3] = biological target: Cytochrome P450 2C9 (Homo sapiens, UniProt P11712); assay: Inhibition of CYP2C9 in human liver microsomes in presence of NADPH; type: ADME, Microsome
Outline: (§2)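 Pooled human liver microsomes with CYP isoform-specific probe substrates, in 100 mM potassium phosphate pH 7.4, 3 mM MgCl2 and 1 mM NADPH, at 37 °C. Final test ranges were 0.069–50 μM or 0.03–100 μM; IC50 was determined.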

[4] = biological target: Cytochrome P450 1A2 (Homo sapiens, UniProt P05177); assay: Inhibition of CYP1A2 in human liver microsomes in presence of NADPH; type: ADME, Microsome; outline: as §2
[5] = Genotoxicity in human TK6 cells measured for 4 to 27 hrs by micronucleus test; type: toxicity, cell-based; conditions: time 4-27 hrs
[6] = biological target: Solute carrier organic anion transporter family member 1B3 (Homo sapiens, UniProt Q9NPD5); assay: Inhibition of OATP1B3 (unknown origin) transfected in HEK293 cells; type: cell-based
Outline: (§3)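 HEK-293 cells transfected with the uptake transporter; uptake of known probe substrates measured with test compound at eight concentrations (0.0229–50.0 μM or 0.0457–100 μM); inhibition at each concentration used to calculate IC50.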

[7] = biological target: Cytochrome P450 2C19 (Homo sapiens, UniProt P33261); assay: Inhibition of CYP2C19 in human liver microsomes in presence of NADPH; type: ADME, Microsome; outline: as §2
[8] = Metabolic stability in human plasma assessed as half life; type: ADME, cell-free
[9] = biological target: Solute carrier organic anion transporter family member 1B1 (Homo sapiens, UniProt Q9Y6L6); assay: Inhibition of OATP1B1 (unknown origin) transfected in HEK293 cells; type: cell-based; outline: as §3
[10] = biological target: Voltage-gated inwardly rectifying potassium channel KCNH2 (Homo sapiens, UniProt Q12809); assay: Inhibition of hERG expressed in mammalian cells at 10 uM by automated patch-clamp method; type: toxicity, cell-based
Outline: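 Currents of hERG, Nav1.5 or Cav1.2 channels expressed in mammalian cells recorded by automated patch clamp (QPatch 48) at room temperature.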

[11] = Mutagenicity in Salmonella […] by Ames test; type: toxicity; conditions: salmonella enterica subsp. enterica serovar typhimurium
[12] = biological target: UGT1A1 (Homo sapiens, UniProt P22309); assay: Inhibition of recombinant human UGT1A1 at 10 uM in presence of UDPGA relative to control
Outline: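 Recombinant human UGT1A1 at 0.05 mg/mL with 5 mM UDPGA cofactor, 10 min incubation; test compound at single 10 μM concentration.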

[13] = Metabolic stability in mouse plasma assessed as half life; type: ADME, cell-free
[14] = biological target: Cytochrome P450 2D6 (Homo sapiens, UniProt P10635); assay: Inhibition of CYP2D6 in human liver microsomes in presence of NADPH; type: ADME, Microsome; outline: as §2
[15] = Metabolic stability in rat liver microsomes assessed as half life at 1 uM incubated upto 60 mins in presence of NADPH; type: ADME, Microsome; outline: as §1
[16] = biological target: T1, Cytochrome P450 2B6 (Homo sapiens, UniProt P20813); assay: Inhibition of CYP2B6 in human liver microsomes in presence of NADPH; type: ADME, Microsome; outline: as §2
T1 sequence (P20813 whole entry): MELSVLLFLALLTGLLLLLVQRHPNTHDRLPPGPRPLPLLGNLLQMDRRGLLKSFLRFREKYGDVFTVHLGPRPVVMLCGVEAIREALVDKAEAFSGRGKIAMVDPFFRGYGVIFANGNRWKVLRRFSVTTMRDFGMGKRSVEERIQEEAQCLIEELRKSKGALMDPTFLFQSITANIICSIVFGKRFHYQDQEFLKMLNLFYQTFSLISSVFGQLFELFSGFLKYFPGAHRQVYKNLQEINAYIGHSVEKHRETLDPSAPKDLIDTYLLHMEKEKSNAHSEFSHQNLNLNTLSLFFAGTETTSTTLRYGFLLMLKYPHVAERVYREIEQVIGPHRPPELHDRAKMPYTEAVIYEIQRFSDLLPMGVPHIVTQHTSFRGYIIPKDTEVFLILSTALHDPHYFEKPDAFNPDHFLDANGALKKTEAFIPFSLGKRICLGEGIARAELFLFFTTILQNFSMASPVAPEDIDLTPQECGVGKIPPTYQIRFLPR

[17] = biological target: Cytochrome P450 2C8 (Homo sapiens, UniProt P10632); assay: Inhibition of CYP2C8 in human liver microsomes in presence of NADPH; type: ADME, Microsome; outline: as §2
[18] = Mutagenicity in Salmonella typhimurium TA1535 by Ames test; type: toxicity; conditions: salmonella enterica subsp. enterica serovar typhimurium
[19] = Metabolic stability in dog liver microsomes assessed as half life at 1 uM incubated upto 60 mins in presence of NADPH; type: ADME, Canis lupus familiaris, Microsome; outline: as §1
[20] = Metabolic stability in mouse liver microsomes assessed as half life at 1 uM incubated upto 60 mins in presence of NADPH; type: ADME, Microsome; outline: as §1
[21] = Metabolic stability in rat plasma assessed as half life; type: ADME, cell-free
[22] = Metabolic stability in human liver microsomes assessed as half life at 1 uM incubated upto 60 mins in presence of NADPH; type: ADME, Microsome; outline: as §1
[23] = Mutagenicity in Salmonella typhimurium TA100 by Ames test; type: toxicity; conditions: salmonella enterica subsp. enterica serovar typhimurium
[24] = Metabolic stability in Cynomolgous monkey plasma assessed as half life; type: ADME, cell-free, Macaca fascicularis; conditions: cynomolgus monkey
[25] = tested on: Hepatitis B virus; assay: Antiviral activity against HBV genotype D infected in human HepG2.117 cells assessed as decrease in HBV DNA production by qPCR analysis; type: functional, organism-based
Outline: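 HepG2.117 cells (integrated genotype D HBV genome, Tet-off promoter; kept in 1 μg/mL doxycycline) were seeded at 20,000 cells/well and given serial compound dilutions (2% DMSO) for 3 days at 37 °C. Lysates were taken in 0.33% NP40. Intracellular HBV DNA was quantified by qPCR and EC50/EC90 derived. For serum shift, 40% human serum was present during incubation. Mean ± SEM, n=3 (serum) or 13.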

[26] = Mutagenicity in Salmonella typhimurium TA98 by Ames test; type: toxicity; conditions: salmonella enterica subsp. enterica serovar typhimurium
[27] = Mutagenicity in Salmonella typhimurium TA97a by Ames test; type: toxicity; conditions: salmonella enterica subsp. enterica serovar typhimurium
[28] = biological target: Cytochrome P450 3A4 (Homo sapiens, UniProt P08684); assay: Inhibition of CYP3A4 in human liver microsomes in presence of NADPH; type: ADME, Microsome
Outline: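 Pooled human liver microsomes in 100 mM potassium phosphate pH 7.4, 3 mM MgCl2, 1 mM NADPH, 37 °C, with CYP3A4-specific probe substrate; test compound over 0.069–50 μM or 0.03–100 μM final, IC50 derived.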

[29] = biological target: Solute carrier family 22 member 1 (Homo sapiens, UniProt O15245); assay: Inhibition of OCT1 (unknown origin) transfected in HEK293 cells; type: cell-based; outline: as §3
[30] = Oral bioavailability in Beagle dog at 5 mg/kg by LC-MS/MS analysis; type: ADME, organism-based, Canis lupus familiaris; conditions: in vivo
Outline: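 Fasted male C57BL6 mice, Sprague–Dawley rats, beagle dogs, cynomolgus monkeys; single IV dose 1 mg/kg or PO solution 5 mg/kg in 80% PEG 400 in water; plasma concentrations measured, noncompartmental analysis with nominal doses and times; F from PO vs IV AUC.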

Sequence of Cytochrome P450 2C8 (P10632 whole entry): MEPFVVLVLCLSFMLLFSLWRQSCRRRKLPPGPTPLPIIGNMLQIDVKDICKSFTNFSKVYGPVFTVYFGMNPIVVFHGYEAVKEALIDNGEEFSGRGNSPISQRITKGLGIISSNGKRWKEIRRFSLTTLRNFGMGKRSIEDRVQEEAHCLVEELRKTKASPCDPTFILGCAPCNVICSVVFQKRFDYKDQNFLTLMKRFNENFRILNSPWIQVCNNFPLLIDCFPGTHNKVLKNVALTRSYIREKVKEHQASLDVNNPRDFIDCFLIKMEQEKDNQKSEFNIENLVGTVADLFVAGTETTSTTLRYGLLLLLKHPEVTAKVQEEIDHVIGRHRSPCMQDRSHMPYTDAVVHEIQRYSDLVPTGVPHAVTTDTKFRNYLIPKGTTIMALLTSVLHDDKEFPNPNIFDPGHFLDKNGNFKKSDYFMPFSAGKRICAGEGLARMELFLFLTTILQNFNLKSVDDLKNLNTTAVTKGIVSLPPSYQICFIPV
Sequence of Cytochrome P450 2D6 (P10635 whole entry): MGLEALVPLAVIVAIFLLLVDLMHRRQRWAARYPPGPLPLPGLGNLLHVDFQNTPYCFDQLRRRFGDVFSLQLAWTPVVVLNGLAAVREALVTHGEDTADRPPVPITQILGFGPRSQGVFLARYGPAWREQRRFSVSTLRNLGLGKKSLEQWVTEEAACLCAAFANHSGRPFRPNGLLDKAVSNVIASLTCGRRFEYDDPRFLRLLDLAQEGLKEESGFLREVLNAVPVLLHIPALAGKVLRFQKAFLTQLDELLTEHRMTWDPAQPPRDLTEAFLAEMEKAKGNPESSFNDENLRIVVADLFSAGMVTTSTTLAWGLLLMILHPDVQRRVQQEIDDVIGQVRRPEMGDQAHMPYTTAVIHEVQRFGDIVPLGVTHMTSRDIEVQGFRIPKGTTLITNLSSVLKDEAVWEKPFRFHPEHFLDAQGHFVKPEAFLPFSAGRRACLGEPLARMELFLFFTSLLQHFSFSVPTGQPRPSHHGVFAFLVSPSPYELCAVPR
Sequence of Solute carrier organic anion transporter family member 1B1 (Q9Y6L6 whole entry): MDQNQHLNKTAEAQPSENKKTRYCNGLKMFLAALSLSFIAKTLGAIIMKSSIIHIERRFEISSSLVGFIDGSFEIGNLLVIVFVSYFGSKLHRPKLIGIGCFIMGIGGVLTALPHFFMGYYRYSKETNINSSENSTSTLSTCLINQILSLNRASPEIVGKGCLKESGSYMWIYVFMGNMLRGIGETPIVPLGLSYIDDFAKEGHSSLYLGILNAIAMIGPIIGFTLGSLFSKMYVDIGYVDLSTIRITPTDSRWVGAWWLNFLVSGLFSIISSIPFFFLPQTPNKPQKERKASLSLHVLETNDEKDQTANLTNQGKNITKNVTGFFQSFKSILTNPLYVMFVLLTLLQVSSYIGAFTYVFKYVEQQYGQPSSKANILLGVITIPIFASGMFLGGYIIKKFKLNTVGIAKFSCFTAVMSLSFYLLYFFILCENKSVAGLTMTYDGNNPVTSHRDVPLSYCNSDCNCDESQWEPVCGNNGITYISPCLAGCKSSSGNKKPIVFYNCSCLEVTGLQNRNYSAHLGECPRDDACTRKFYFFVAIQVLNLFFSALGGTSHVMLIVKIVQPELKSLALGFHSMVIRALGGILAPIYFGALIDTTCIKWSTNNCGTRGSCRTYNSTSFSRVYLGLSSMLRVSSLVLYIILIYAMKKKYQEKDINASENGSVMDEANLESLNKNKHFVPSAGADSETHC
Sequence of Solute carrier organic anion transporter family member 1B3 (Q9NPD5 whole entry): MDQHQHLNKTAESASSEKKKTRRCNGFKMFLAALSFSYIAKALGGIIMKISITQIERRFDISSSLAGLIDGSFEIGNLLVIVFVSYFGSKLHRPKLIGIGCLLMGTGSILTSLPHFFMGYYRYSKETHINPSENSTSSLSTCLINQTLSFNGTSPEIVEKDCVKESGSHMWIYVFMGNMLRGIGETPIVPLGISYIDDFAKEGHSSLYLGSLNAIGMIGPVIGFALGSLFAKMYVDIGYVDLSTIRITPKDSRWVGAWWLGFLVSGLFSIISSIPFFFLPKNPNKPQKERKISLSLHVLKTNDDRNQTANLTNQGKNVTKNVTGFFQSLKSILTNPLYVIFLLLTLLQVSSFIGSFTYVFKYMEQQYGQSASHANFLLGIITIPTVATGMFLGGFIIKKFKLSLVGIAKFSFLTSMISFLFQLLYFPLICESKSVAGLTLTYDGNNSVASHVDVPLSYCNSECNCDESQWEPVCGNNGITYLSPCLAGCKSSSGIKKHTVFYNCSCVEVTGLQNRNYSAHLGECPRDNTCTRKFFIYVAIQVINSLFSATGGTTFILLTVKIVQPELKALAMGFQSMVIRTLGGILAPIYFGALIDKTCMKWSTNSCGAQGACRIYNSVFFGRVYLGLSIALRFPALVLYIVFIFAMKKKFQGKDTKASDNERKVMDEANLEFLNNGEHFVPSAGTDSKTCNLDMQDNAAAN
Sequence of Cytochrome P450 3A4 (P08684 whole entry): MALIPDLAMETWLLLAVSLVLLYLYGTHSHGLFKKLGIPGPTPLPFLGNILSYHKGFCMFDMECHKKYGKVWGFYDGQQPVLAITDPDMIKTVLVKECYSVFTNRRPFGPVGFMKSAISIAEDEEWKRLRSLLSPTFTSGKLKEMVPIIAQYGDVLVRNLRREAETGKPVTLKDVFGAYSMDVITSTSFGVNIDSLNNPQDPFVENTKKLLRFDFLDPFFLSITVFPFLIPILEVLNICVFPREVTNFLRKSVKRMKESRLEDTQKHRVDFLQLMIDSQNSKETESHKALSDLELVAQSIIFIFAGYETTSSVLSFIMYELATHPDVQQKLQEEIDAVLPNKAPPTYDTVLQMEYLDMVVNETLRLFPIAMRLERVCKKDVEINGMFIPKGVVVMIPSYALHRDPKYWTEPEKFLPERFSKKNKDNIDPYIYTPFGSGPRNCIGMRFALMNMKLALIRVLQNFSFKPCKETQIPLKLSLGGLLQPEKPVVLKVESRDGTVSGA
Sequence of UGT1A1 (P22309 whole entry): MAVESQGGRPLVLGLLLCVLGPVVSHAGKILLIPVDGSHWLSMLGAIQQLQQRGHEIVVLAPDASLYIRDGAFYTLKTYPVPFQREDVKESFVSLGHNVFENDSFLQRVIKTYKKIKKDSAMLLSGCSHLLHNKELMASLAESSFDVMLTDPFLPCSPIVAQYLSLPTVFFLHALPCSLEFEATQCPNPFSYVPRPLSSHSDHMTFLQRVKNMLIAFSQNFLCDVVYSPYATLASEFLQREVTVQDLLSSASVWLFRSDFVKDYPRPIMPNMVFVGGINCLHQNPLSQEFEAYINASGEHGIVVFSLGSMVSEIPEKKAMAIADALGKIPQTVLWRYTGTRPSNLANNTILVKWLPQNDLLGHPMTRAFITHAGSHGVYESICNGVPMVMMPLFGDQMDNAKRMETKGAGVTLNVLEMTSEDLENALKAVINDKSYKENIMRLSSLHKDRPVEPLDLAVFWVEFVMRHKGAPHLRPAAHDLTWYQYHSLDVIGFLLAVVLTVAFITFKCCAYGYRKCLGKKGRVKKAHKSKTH
Sequence of Cytochrome P450 2C19 (P33261 whole entry): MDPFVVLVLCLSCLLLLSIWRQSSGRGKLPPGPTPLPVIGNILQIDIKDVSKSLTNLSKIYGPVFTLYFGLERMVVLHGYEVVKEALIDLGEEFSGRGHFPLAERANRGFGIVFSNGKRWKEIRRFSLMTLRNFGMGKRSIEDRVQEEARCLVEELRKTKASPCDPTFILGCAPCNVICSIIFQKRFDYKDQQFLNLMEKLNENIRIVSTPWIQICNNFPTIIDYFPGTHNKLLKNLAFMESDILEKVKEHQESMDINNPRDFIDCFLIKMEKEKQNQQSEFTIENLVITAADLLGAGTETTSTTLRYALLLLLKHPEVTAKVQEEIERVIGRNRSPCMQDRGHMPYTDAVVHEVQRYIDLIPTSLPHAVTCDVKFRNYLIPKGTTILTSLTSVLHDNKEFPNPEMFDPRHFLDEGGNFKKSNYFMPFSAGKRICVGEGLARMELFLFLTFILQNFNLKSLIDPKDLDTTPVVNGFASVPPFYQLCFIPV
Sequence of Cytochrome P450 1A2 (P05177 whole entry): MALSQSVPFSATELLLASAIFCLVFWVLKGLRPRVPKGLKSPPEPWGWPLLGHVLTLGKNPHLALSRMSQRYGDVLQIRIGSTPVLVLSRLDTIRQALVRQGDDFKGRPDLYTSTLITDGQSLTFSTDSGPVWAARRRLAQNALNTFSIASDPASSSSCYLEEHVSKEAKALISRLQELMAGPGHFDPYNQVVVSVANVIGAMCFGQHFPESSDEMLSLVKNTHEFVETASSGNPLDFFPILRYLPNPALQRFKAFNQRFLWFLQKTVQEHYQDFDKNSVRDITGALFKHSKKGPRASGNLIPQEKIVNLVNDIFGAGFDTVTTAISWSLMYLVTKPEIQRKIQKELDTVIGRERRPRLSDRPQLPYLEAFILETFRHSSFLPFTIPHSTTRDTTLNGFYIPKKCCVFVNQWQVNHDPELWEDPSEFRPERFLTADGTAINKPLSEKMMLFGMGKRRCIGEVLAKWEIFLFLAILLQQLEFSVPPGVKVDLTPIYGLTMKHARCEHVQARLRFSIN
Sequence of Cytochrome P450 2C9 (P11712 whole entry, canonical isoform): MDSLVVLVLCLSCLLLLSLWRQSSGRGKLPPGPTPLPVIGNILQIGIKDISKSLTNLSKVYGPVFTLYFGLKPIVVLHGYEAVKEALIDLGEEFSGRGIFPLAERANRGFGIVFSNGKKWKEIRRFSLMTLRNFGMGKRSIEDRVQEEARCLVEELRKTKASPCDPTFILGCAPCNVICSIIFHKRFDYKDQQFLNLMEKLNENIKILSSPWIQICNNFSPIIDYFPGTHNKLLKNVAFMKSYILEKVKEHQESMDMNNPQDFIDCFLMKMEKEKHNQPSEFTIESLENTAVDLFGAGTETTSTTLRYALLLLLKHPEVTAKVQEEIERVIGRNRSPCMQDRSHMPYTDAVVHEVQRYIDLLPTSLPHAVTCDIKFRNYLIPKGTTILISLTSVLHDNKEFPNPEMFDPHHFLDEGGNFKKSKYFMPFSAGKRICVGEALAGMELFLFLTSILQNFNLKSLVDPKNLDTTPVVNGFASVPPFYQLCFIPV

SMILES	half-life at 1 µM [1]	half-life [2]	IC50 [3]	IC50 [4]	Activity [5]	IC50 [6]	IC50 [7]	half-life [8]	IC50 [9]	IC50 [10]	Activity [11]	inhibition at 10 µM [12]	half-life [13]	IC50 [14]	half-life at 1 µM [15]	IC50 [16]	IC50 [17]	Activity [18]	half-life at 1 µM [19]	half-life at 1 µM [20]	other results
C#CC1(N(COP(=O)([O-])[O-])C(=O)C(=O)c2c(C)c(C(=O)Nc3ccc(F)c(C#N)c3)n(C)c2C)COC1.[Na+].[Na+]	> 1 h	> 4 h	> 100 µM	> 100 µM	Non-toxic	~50 µM	> 100 µM	> 4 h	~50 µM	> 300 µM	Non-toxic	11.2%	> 4 h	> 100 µM	> 1 h	> 100 µM	> 100 µM	Non-toxic	> 1 h	> 1 h	half-life [21]: > 4 h; half-life at 1 µM [22]: > 1 h; Activity [23]: Non-toxic; half-life [24]: > 4 h; EC50 [25]: 0.00145 µM; Activity [26]: Non-toxic; Activity [27]: Non-toxic; IC50 [28]: > 100 µM
C#CC1(NC(=O)C(=O)c2c(C)c(C(=O)Nc3ccc(F)c(C#N)c3)n(C)c2C)COC1	> 1 h	> 4 h	> 50 µM	> 50 µM	Non-toxic	> 11.8 µM	> 50 µM	> 4 h	> 11.8 µM	> 10 µM	Non-toxic	7.3%	> 4 h	> 50 µM	> 1 h	> 50 µM	48.6 µM	Non-toxic	> 1 h	> 1 h	IC50 [29]: > 11.8 µM; half-life [21]: > 4 h; half-life at 1 µM [22]: > 1 h; Activity [23]: Non-toxic; half-life [24]: > 4 h; EC50 [25]: 0.00063 µM; EC90 [25]: 0.00317 µM; bioavailability [30]: 57.5%; Activity [26]: Non-toxic; Activity [27]: Non-toxic; IC50 [28]: > 50 µM
